# From PubChem
# IDH1 R132H inh: inhibitors of IDH1 R132H reductase, primary screen, biochemical, plate reader, single point; Isocitrate dehydrogenase [NADP] cytoplasmic (Homo sapiens), O75874; diaphorase/resazurin fluorescence, 60 min; inhibition, % at 10 µM; 0.18% of 70,000 active; AID 624101, 2012; in the data active means inhibition above about 34%; inconclusive means no clear call, values can overlap the other calls; inactive means below about 11%;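 further: 0% = DMSO and 100% = no enzyme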
# T cruzi growth-1: T. cruzi intracellular proliferation inhibitors, primary screen, cell-based, beta-gal Tulahuen parasites, NIH3T3 host, luminescence; T. cruzi beta-gal in NIH3T3, GalScreen luminescence, 90 h; inhibition, % at 8.34 µM; 5.9% of 77,000 active;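 active means mean inhibition above about 93%, with at least 55% of replicates each passing it, limit read from the data, passing the limit was not always enough; inconclusive means only one of those two conditions holds; inactive means neither condition holds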
# GASC1 inh: inhibitors of GASC-1 (KDM4C) histone demethylase, primary screen, biochemical, single concentration HTS; Lysine-specific demethylase 4C (Homo sapiens), Q9H3R0; GST-KDM4C 2-372, H3K9me3 peptide, LANCE TR-FRET; inhibition, % at 12.5 µM; 0.15% of 96,000 active;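 active means mean replicate inhibition above about 25%, with at least 55% of replicates also reaching it, limit read from the data, passing the limit was not always enough; inconclusive means only one of those two conditions met; inactive means neither condition met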
# Target sequence (Q9H3R0 2-372 limits assumed): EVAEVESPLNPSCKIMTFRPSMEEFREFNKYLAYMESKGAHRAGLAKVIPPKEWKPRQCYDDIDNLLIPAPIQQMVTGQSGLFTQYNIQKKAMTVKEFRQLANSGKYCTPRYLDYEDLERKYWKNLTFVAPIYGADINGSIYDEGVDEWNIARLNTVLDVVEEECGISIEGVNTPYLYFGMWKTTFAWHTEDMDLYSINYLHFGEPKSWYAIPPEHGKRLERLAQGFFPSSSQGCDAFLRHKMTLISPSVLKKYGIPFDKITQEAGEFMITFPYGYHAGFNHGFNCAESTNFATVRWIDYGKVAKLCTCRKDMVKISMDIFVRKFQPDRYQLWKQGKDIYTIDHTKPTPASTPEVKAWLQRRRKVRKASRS
#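 Test system: N-terminal GST-fused human GASC-1 (KDM4C) fragment, residues 2-372; quantity: GASC-1 enzyme at 10 nM final in reaction; dosing: single dose; schedule: 30 min demethylation and 1 h detection at room temperature; signal: LANCE TR-FRET, excitation 340 nm, emissions 618 and 671 nm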
# T cruzi growth-2: T. cruzi intracellular proliferation inhibitors, confirmation, cell-based, NIH3T3 host, beta-gal parasite, luminescence, cherry-pick; shares compounds with T cruzi growth-1; T. cruzi beta-gal in NIH3T3, GalScreen luminescence, 90 h; 72% of 5,600 active; AID 651739, 2012; inhibition, % at 8.35 µM;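 active means mean replicate inhibition above about 95% and at least 55% of replicates individually reaching it, limit read from the data; inconclusive means only one of the two criteria is met; inactive means neither criterion is met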
# T cruzi growth-3: inhibitors of intracellular T. cruzi replication, confirmation, NIH3T3 host cells, beta-gal parasites, cherry-pick, set 2. shares compounds with T cruzi growth-1. T. cruzi beta-gal in NIH3T3, GalScreen luminescence, 90 h. inhibition, % at 2.09 µM. 21% of 5,600 active. AID 651740, 2012;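 active means mean inhibition above about 95%, with at least 55% of replicates also reaching it, limit read from the data; inconclusive means meets just one of the two conditions; inactive means meets neither condition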;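 further: plate controls were neutral control median for no effect and positive control median for full effect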
# 3T3 cytotox: cytotoxicity in mouse NIH/3T3 fibroblasts, confirmation, cytotoxicity control for T. cruzi proliferation inhibitor project, cell-based, cherry-pick, single point. cytotoxicity (signal decrease), % at 8.35 µM. 14% of 5,600 active. AID 651742, 2012. shares compounds with T cruzi growth-1. NIH/3T3 viability, CellTiter-Glo ATP luminescence, 90 h;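 active means mean signal decrease across replicates above about 35% based on untreated-well scatter, with enough replicates individually passing, limit read from the data; inconclusive means no rule stated though some were filed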;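 further: 0% = median of neutral control wells and 100% = median of positive control wells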
# NIH3T3 tox 2: NIH/3T3 fibroblast cytotoxicity, confirmation, cytotoxicity control, cell-based, cherry-pick, single point, set 2; NIH/3T3 viability, CellTiter-Glo ATP luminescence, 90 h; AID 651744, 2012; inhibition, % at 24.9 µM; 56% of 5,600 active; shares compounds with T cruzi growth-1;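 active means mean loss of cell viability signal at or above a set limit, and enough replicates individually reaching it; inconclusive means meets only the mean limit or only the replicate share; inactive means meets neither condition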;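 further: 0% = median of neutral control wells and 100% = median of positive control wells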
# An asterisk follows results filed as active; ? = inconclusive; . = not tested or not shown. The full list was thinned out, with hits kept by preference.
SMILES,IDH1 R132H inh,T cruzi growth-1,GASC1 inh,T cruzi growth-2,T cruzi growth-3,3T3 cytotox,NIH3T3 tox 2
COc1ccc(CN(C)C[C@H]2OCCCC[C@H](C)Oc3ccc(NS(=O)(=O)c4ccc(Cl)cc4)cc3C(=O)N([C@H](C)CO)C[C@@H]2C)cc1,.,89,14,.,.,.,.
O=C(C[C@H]1C[C@@H]2c3cc(NC(=O)C4CCOCC4)ccc3O[C@@H]2[C@H](CO)O1)NCCN1CCCCC1,0,171*,-2,75,10,13,-1
COc1ccccc1-c1ccc2c(c1)O[C@H](CN(C)C(=O)Nc1ccccc1)[C@@H](C)CN([C@H](C)CO)S2(=O)=O,0,61,-1,.,.,.,.
COc1ccc(NC(=O)Nc2ccc3c(c2)[C@H]2C[C@H](CC(=O)NCCc4ccccc4)O[C@H](CO)[C@H]2O3)cc1,1,149*,-1,109*,73,-20,-30
Cc1ccc(S(=O)(=O)N(C)C[C@H]2Oc3cc(C#Cc4ccccc4)ccc3S(=O)(=O)N([C@@H](C)CO)C[C@@H]2C)cc1,0,.,-2,.,.,.,.
Cc1ccc(S(=O)(=O)N(C)C[C@H]2Oc3c(NC(=O)NC(C)C)cccc3C(=O)N([C@H](C)CO)C[C@H]2C)cc1,0,12,0,.,.,.,.
O=C(C[C@H]1C[C@@H]2c3cc(NC(=O)c4ccc5c(c4)OCO5)ccc3O[C@@H]2[C@@H](CO)O1)NCc1ccc(Oc2ccccc2)cc1,0,148*,-1,111*,43,42*,34*
COc1ccc(NC(=O)Nc2ccc3c(c2)CC(=O)N([C@H](C)CO)C[C@H](C)[C@H](CN(C)S(=O)(=O)c2cn(C)cn2)O3)cc1,-5,21,2,.,.,.,.
COc1ccccc1NC(=O)N1CCCCN2[C@H](CO)[C@@H](c3ccc(-c4ccccc4)cc3)[C@@H]2C1,.,107*,.,108*,116*,24,105*
CC(C)NC(=O)N(C)C[C@H]1Oc2ccc(NC(=O)CCCCCC(=O)Nc3ccccc3N)cc2C(=O)N([C@@H](C)CO)C[C@H]1C,0,.,-1,.,.,.,.
CN1CCCCN2[C@H](CO)[C@@H](c3ccc(C#Cc4ccccc4F)cc3)[C@@H]2C1,.,82,-2,.,.,.,.
COc1ccc(S(=O)(=O)N(C)C[C@@H]2OCCCC[C@@H](C)Oc3ccc(NS(=O)(=O)c4ccc(F)cc4)cc3C(=O)N([C@@H](C)CO)C[C@H]2C)cc1,.,101*,-2,103*,65,-31,-6
C[C@H](CO)N1C[C@H](C)[C@@H](CN(C)S(=O)(=O)c2ccc(Cl)cc2)Oc2c(NC(=O)CCCCCC(=O)Nc3ccccc3N)cccc2C1=O,.,103*,-1,109*,88,-5,2
COc1cccc(CNC(=O)C[C@H]2CC[C@H](NS(=O)(=O)c3ccccc3OC)[C@@H](CO)O2)c1,1,17,-2,.,.,.,.
CCCC#Cc1ccc2c(c1)O[C@@H](CN(C)Cc1ccccn1)[C@H](C)CN([C@H](C)CO)S2(=O)=O,-5,?,1,97*,28,69*,105*
COc1ccc(-c2nnc(SCC(=O)c3ccc(F)cc3)n2-c2ccccc2)cc1OC,0,.,.,.,.,.,.
COc1cccc(-c2ccc3c(c2)O[C@@H](CN(C)C(=O)c2ccccc2F)[C@H](C)CN([C@H](C)CO)S3(=O)=O)c1,-2,.,-2,.,.,.,.
CNC[C@@H]1[C@H](c2ccccc2)[C@H](CO)N1C(=O)Nc1cccc(OC)c1,.,44,-3,.,.,.,.
COCC#Cc1ccc2c(c1)O[C@@H](CN(C)CC1CC1)[C@@H](C)CN([C@H](C)CO)S2(=O)=O,1,.,0,.,.,.,.
Cc1cc(NC(=O)C(=O)NCCCn2ccnc2)ccc1Br,4,.,.,.,.,.,.
Cc1noc(C)c1NC(=O)N(C)C[C@H]1Oc2ccc(N(C)C)cc2C(=O)N([C@H](C)CO)C[C@@H]1C,.,73,.,.,.,.,.
C[C@H]1CN([C@@H](C)CO)S(=O)(=O)c2ccc(C3=CCCCC3)cc2O[C@H]1CN(C)Cc1cncnc1,.,78,2,.,.,.,.
C[C@H](CO)N1C[C@H](C)[C@@H](CN(C)Cc2ccc(-c3ccccc3)cc2)Oc2ccc(NC(=O)CCN3CCOCC3)cc2CC1=O,1,99*,0,114*,54,13,105*
C[C@H]1CCCCO[C@@H](CN(C)S(=O)(=O)c2ccc(F)cc2)[C@@H](C)CN([C@@H](C)CO)C(=O)c2cc(NC(=O)Nc3ccc(F)cc3)ccc2O1,0,96*,-1,105*,99*,29,43*
OC[C@H]1[C@H](c2ccc(-c3cccc(F)c3)cc2)[C@H]2CN(CCC(F)(F)F)CCCCN21,.,88,0,.,.,.,.
CN1c2ccc(-c3ccc(F)cc3)cc2[C@H]2[C@H](CCN2C(=O)Cc2ccccn2)[C@H]1CO,.,5,0,.,.,.,.
OC[C@@H]1[C@H](c2ccc(-c3ccccc3)cc2)[C@@H]2CN(CCC(F)(F)F)CCCCN12,.,104*,-1,103*,66,58*,105*
COc1ccc(NC(=O)CCN2C(=O)c3ccccc3C2=O)c([N+](=O)[O-])c1,0,.,.,.,.,.,.
COc1ccccc1S(=O)(=O)N(C)C[C@@H]1Oc2ncc(-c3ccc(C)cc3)cc2C(=O)N([C@H](C)CO)C[C@@H]1C,.,61,.,.,.,.,.
CN1c2ccc(C#Cc3cccnc3)cc2[C@@H]2[C@@H](CCN2C(=O)C2CC2)[C@H]1CO,.,99*,4,96*,17,8,25*
